In ChEMBL document CHEMBL4808218, “Structural and biophysical characterization of the Burkholderia pseudomallei IspF inhibitor L-tryptophan hydroxamate” (Bioorg Med Chem Lett, 2021):
Calls of active or inactive are those of the source. No cut-off for these calls is given here.

Legend:
[1] = biological target: T1, 2-C-methyl-D-erythritol 2,4-cyclodiphosphate synthase (Burkholderia pseudomallei (strain K96243), UniProt Q63T71); assay: Binding affinity to Burkholderia pseudomallei IspF at pH 8 measured by isothermal titration calorimetry method; conditions: read-out: Kd(app)
T1 sequence (Q63T71 whole entry): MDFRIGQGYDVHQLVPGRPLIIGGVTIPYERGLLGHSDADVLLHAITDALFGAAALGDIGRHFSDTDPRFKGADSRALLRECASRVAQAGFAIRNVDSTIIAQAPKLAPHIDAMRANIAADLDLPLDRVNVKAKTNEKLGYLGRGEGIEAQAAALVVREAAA
Method in brief: (§1)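 ITC titration of BpIspF with ligand at 25 °C, run in buffer at pH 6.0, 7.4 or 8.0 as set by the line. Fits gave Kb, ΔG°, ΔH°, -TΔS° and stoichiometry. Ligand concentration was set from the tryptophan extinction coefficient. The pH 6.0/7.4 ratio compares the apparent Kd from these two runs.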

[2] = biological target: T2, 2-C-methyl-D-erythritol 2,4-cyclodiphosphate synthase (Burkholderia pseudomallei (strain K96243)) (UniProt Q63T71); assay: Binding affinity to Burkholderia pseudomallei IspF assessed as change in free energy at pH 6 measured by isothermal titration calorimetry method; method in brief: as §1
T2 sequence (whole entry): T1 sequence (Q63T71 whole entry)

[3] = biological target: T1, 2-C-methyl-D-erythritol 2,4-cyclodiphosphate synthase; assay: Binding affinity to Burkholderia pseudomallei IspF at pH 7.4 measured by isothermal titration calorimetry method; conditions: read-out: Kd(app); method in brief: as §1
[4] = biological target: T3, 2-C-methyl-D-erythritol 2,4-cyclodiphosphate synthase (Escherichia coli (strain K12)) (UniProt P62617); assay: Binding affinity to Escherichia coli IspF assessed as change in free energy at pH 7.4 measured by isothermal titration calorimetry method
T3 sequence (whole entry): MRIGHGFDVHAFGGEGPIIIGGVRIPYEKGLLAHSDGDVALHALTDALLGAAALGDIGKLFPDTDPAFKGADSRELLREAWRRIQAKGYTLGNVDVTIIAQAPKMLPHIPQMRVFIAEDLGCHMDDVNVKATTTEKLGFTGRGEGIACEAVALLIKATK

[5] = biological target: T2, 2-C-methyl-D-erythritol 2,4-cyclodiphosphate synthase (Burkholderia pseudomallei (strain K96243)); assay: Binding affinity to Burkholderia pseudomallei IspF assessed as change in entropy at pH 8 measured by isothermal titration calorimetry method; method in brief: as §1
[6] = biological target: T2, 2-C-methyl-D-erythritol 2,4-cyclodiphosphate synthase (Burkholderia pseudomallei (strain K96243)); assay: Binding affinity to Burkholderia pseudomallei IspF assessed as change in enthalpy at pH 6 measured by isothermal titration calorimetry method; method in brief: as §1
[7] = biological target: T2, 2-C-methyl-D-erythritol 2,4-cyclodiphosphate synthase (Burkholderia pseudomallei (strain K96243)); assay: Binding affinity to Burkholderia pseudomallei IspF by STD NMR analysis
[8] = biological target: T2, 2-C-methyl-D-erythritol 2,4-cyclodiphosphate synthase (Burkholderia pseudomallei (strain K96243)); assay: Binding affinity to Burkholderia pseudomallei IspF assessed as change in entropy at pH 6 measured by isothermal titration calorimetry method; method in brief: as §1
[9] = biological target: T2, 2-C-methyl-D-erythritol 2,4-cyclodiphosphate synthase (Burkholderia pseudomallei (strain K96243)); assay: Ratio of apparent Kd for Burkholderia pseudomallei IspF at pH 6 to apparent Kd for Burkholderia pseudomallei IspF at pH 7.4; method in brief: as §1
[10] = biological target: T1, 2-C-methyl-D-erythritol 2,4-cyclodiphosphate synthase; assay: Binding affinity to Burkholderia pseudomallei IspF at pH 6 measured by isothermal titration calorimetry method; conditions: read-out: Kd(app); method in brief: as §1
[11] = biological target: T2, 2-C-methyl-D-erythritol 2,4-cyclodiphosphate synthase (Burkholderia pseudomallei (strain K96243)); assay: Binding affinity to Burkholderia pseudomallei IspF assessed as change in free energy at pH 7.4 measured by isothermal titration calorimetry method; method in brief: as §1
[12] = biological target: T2, 2-C-methyl-D-erythritol 2,4-cyclodiphosphate synthase (Burkholderia pseudomallei (strain K96243)); assay: Binding affinity to Burkholderia pseudomallei IspF assessed as change in free energy at pH 8 measured by isothermal titration calorimetry method; method in brief: as §1
[13] = biological target: T2, 2-C-methyl-D-erythritol 2,4-cyclodiphosphate synthase (Burkholderia pseudomallei (strain K96243)); assay: Binding affinity to Burkholderia pseudomallei IspF assessed as change in enthalpy at pH 8 measured by isothermal titration calorimetry method; method in brief: as §1
[14] = biological target: T4, 2-C-methyl-D-erythritol 2,4-cyclodiphosphate synthase (Escherichia coli (strain K12), UniProt P62617); assay: Binding affinity to Escherichia coli IspF at pH 7.4 measured by isothermal titration calorimetry method; conditions: read-out: Kd(app)
T4 sequence (P62617 whole entry): T3 sequence (whole entry)

[15] = biological target: T2, 2-C-methyl-D-erythritol 2,4-cyclodiphosphate synthase (Burkholderia pseudomallei (strain K96243)); assay: Binding affinity to Burkholderia pseudomallei IspF assessed as change in entropy at pH 7.4 measured by isothermal titration calorimetry method; method in brief: as §1
[16] = biological target: T2, 2-C-methyl-D-erythritol 2,4-cyclodiphosphate synthase (Burkholderia pseudomallei (strain K96243)); assay: Binding affinity to Burkholderia pseudomallei IspF assessed as change in enthalpy at pH 7.4 measured by isothermal titration calorimetry method; method in brief: as §1

Q: Which Kd [1] does the source give for `N[C@@H](Cc1c[nH]c2ccccc12)C(=O)NO` here?
A: 24 µM

Q: And the deltaG [2]?
A: -17.5 kJ/mol

Q: What about the Kd [3] of the same compound?
A: 36 µM

Q: And the deltaG [4]?
A: -26.8 kJ/mol

Q: And the -TdeltaS [5]?
A: 8.37 kJ/mol

Q: And the deltaH [6]?
A: 4.6 kJ/mol

Q: And the Activity [7]?
A: Active

Q: And the -TdeltaS [8]?
A: -21.8 kJ/mol

Q: And the Ratio [9]?
A: 25

Q: And the Kd [10]?
A: 848 µM

Q: What about the deltaG [11] of the same compound?
A: -25.5 kJ/mol

Q: And the deltaG [12]?
A: -26.3 kJ/mol

Q: What about the deltaH [13] of the same compound?
A: -34.7 kJ/mol

Q: And the Kd [14]?
A: 22 µM

Q: Which Activity [7] does the source give for `CC(C)=CCC/C(C)=C/COP(=O)(O)OP(=O)(O)O` here?
A: inactive

Q: With `N[C@H](Cc1c[nH]c2ccccc12)C(=O)NO` as the compound, how does the Kd [3] read?
A: 64 µM

Q: And the -TdeltaS [15]?
A: 3.77 kJ/mol

Q: And the deltaH [16]?
A: -27.8 kJ/mol

Q: What about the deltaG [11] of the same compound?
A: -23.8 kJ/mol

Q: For `N[C@H](Cc1c[nH]c2ccccc12)C(=O)O` [D-TRYPTOPHAN], which Kd [3] is on record?
A: > 1000 µM

Q: Which Kd [3] does the source give for `N[C@@H](Cc1c[nH]c2ccccc12)C(=O)O` [TRYPTOPHAN] here?
A: > 1000 µM
